What all share (type): functional, Leukemia cell
Test [1] in a line: Induction of erythroid differentiation in DBA/2J mouse Friend erythroleukemia cells assessed as cell growth after 6 days relative to control. Set-up: concentration or dose not given beside the values. Put shortly: (§1)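 Cells were seeded at 10⁵ cells/mL with compound added at seeding, in two separate experiments using twofold concentration steps. Incubation was at 37 °C. Cell number was counted with a Coulter counter on day 3, and cell counts were also taken on day 6. Growth is expressed as a percentage of untreated control cultures.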

The nature of test [2]: Induction of erythroid differentiation in DBA/2J mouse Friend erythroleukemia cells assessed as hemoglobin level per 10^7 cells after 3 to 6 days relative to control. Put shortly:
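On day 6, cultures that contained benzidine-positive cells were centrifuged at 350g for 10 min. Cells were washed twice in phosphate-buffered 0.9% NaCl, pH 7.4, then sonicated. Total hemoglobin was measured from absorbance at 515 nm after the lysate was incubated with benzidine, and expressed per 10⁷ cells. Cells had been seeded at 10⁵ cells/mL with compound added at seeding, 37 °C.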

The nature of test [3]: Induction of erythroid differentiation in DBA/2J mouse Friend erythroleukemia cells assessed as benzidine positive cells after 6 days relative to control. Details: concentration or dose not given beside the values. Put shortly: (§2)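 Log-phase Friend leukemia cells seeded at 10⁵ cells/mL in DMEM + 10% fetal calf serum, 37 °C, 10% CO₂. Compound added at seeding over a range of concentrations with twofold steps, in two separate experiments. Water-insoluble agents were dissolved in 50% ethanol or acetone. Me₂SO (210 mM) was the positive control. Benzidine-positive cells were scored on day 6 with benzidine peroxide stain.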

The nature of test [4]: Induction of erythroid differentiation in DBA/2J mouse Friend erythroleukemia cells assessed as cell growth after 3 days relative to control. Set-up: concentration or dose not given beside the values. Summed up:
as §1

The nature of test [5]: Induction of erythroid differentiation in DBA/2J mouse Friend erythroleukemia cells assessed as concentration required for maximum proportion of benzidine positive cells after 6 days. Put shortly: as §2

SMILES strings stand for the structures.

With `CC(=O)Nc1cccnc1`, the Activity in test [1] worked out at 95%; in test [2], 14.4 µg; in test [3] it was 43%; in test [4] it was 58%; in test [5] it was 8 mM.
In the same order, the values of `CC(=O)Nc1ccccn1` are 95%, 30.6 µg, 72%, 65% and 2 mM.
In the case of `Cn1ccccc1=O`, the Activity was determined as 95% in test [1], 74% in test [3], 23% in test [4] and 2 mM in test [5].
Regarding `CC(=O)Nc1cccc(NC(C)=O)n1`, the Activity in test [1] stood at 95%; in test [2] it was 8.6 µg; in test [3], 28%; in test [4] it was 80%; in test [5], 4 mM.
For `[O-][n+]1ccc(-c2ccccc2)cc1` the same measures were 95%, less than 0.5 µg, less than 1%, 26% and 0.4 mM.
For `CC(=O)NCc1ccccn1` the same measures were 95%, 30 µg, 68%, 36% and 15 mM.
For `CC(=O)NCCc1ccccn1` the same measures were 95%, 28 µg, 60%, 33% and 10 mM.
On to `CC(=O)Nc1cc(-c2ccccc2)ccn1`, for which the Activity in test [1] worked out at 95%; in test [3], 8%; in test [4], 21%; in test [5], 0.04 mM.
In the case of `CC(=O)Nc1cccc[n+]1[O-]`, the Activity in test [1] was found to be 95%; in test [2], 22.6 µg; in test [3], 43%; in test [4] it was 74%; in test [5], 10 mM.
In the same order, the values of `CC(=O)Nc1ccc[n+]([O-])c1` are 95%, 15.6 µg, 35%, 74% and 10 mM.
For `CC(=O)Nc1cc(-c2ccccc2)cc[n+]1[O-]` the same measures were 95%, 12.2 µg, 17%, 17% and 1 mM.
In the same order, the values of `CC(=O)Nc1cccc(=O)n1C` are 95%, 22.2 µg, 73%, 55% and 16 mM.
For `CC(=O)Nc1ccc(=O)n(C)c1`, the Activity in test [1] is 95%; in test [2], 33.8 µg; in test [3], 67%; in test [4], 91%; in test [5], 2 mM.
On to `CC(=O)Nc1ccc(=O)[nH]c1`, for which the Activity in test [1] came to 95%; in test [3], 16%; in test [4], 26%; in test [5], 1 mM.
Regarding `CC(=O)Nc1cccc(=O)[nH]1`, the Activity in test [1] is on record as 95%; in test [3] it was 4%; in test [4], 22%; in test [5], 2 mM.
With `Oc1ccccn1`, the Activity stood at 95% in test [1], 26% in test [3], 11% in test [4] and 8.6 mM in test [5].
As for `C[S+](C)[O-]` [DIMETHYL SULFOXIDE], the Activity came to 31.2 µg in test [2], 80% in test [3], 60% in test [4] and 210 mM in test [5].
